Source: ChEMBL document CHEMBL1128722, “Mechanism-based isocoumarin inhibitors for human leukocyte elastase. Effect of the 7-amino substituent and 3-alkoxy group in 3-alkoxy-7-amino-4-chloroisocoumarins on inhibitory potency” (J Med Chem, 1995)
One block for each molecule: values may come before it. Activity calls are given as the source filed them. The calls are words filed in the database; no cut-off is given here.

Tests used:
[1] = molecular target: Chymotrypsinogen A (Bos taurus) (UniProt P00766); assay: The second order inactivation rate constant was expressed as inhibition of chymotrypsin (ChT).Inhibitor concentrations were 360-570 uM
In short: (§1)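 Kitz–Wilson incubation method. Enzyme was preincubated with inhibitor (added in DMSO) in 0.1 M HEPES, 0.5 M NaCl, pH 7.5, at 25 °C. Aliquots were taken over time and diluted into pNA substrate: HLE MeO-Suc-Ala-Ala-Pro-Val-pNA (0.2–0.5 mM), PPE Suc-Ala-Ala-Ala-pNA, ChT and Cat G Suc-Val-Pro-Phe-pNA (0.4–0.5 mM). Release was read at 410 nm. kobs/[I] from ln(v0/vt) vs time. Mean of two determinations. Fast rates measured with equimolar inhibitor and enzyme.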

[2] = molecular target: T1, Neutrophil elastase (Homo sapiens) (UniProt P08246); assay: The second order inactivation rate constant was expressed as inhibition of human leukocyte elastase (HLE). Inhibitor concentrations were 0.4-4 uM; in short: as §1
T1 sequence (whole entry): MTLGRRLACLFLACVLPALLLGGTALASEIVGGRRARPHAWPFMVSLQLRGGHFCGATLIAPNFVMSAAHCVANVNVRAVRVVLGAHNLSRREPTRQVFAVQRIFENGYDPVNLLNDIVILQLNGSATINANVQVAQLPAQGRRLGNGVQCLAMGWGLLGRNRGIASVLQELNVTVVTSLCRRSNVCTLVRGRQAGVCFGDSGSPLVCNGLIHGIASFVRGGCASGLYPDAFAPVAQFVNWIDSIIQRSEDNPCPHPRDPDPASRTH

[3] = molecular target: T2, Chymotrypsin-like elastase family member 2A (Sus scrofa) (UniProt P08419); assay: The second order inactivation rate constant was expressed as inhibition of porcine pancreatic elastase (PPE).Inhibitor concentrations were 2-600 uM; in short: as §1
T2 sequence (whole entry): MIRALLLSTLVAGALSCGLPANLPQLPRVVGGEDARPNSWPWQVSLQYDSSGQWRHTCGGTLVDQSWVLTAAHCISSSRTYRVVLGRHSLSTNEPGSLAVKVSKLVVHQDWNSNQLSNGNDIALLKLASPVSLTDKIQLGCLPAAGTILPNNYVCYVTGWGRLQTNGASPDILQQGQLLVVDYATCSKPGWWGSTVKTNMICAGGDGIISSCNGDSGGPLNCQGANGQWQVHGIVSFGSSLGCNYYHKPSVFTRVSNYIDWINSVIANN

[4] = molecular target: T2, Chymotrypsin-like elastase family member 2A (Sus scrofa); assay: Percent activity regained after 17h of incubation with hydroxylamine (Non-preincubated Pancreatic elastase).
In short: (§2)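 Without preincubation, hydroxylamine was added immediately after inhibition at [I]/PPE 200:1, and activity was read after 17 h. With preincubation, the 1:1 [I]/PPE complex stood 20 h at room temperature in buffer before hydroxylamine was added. Activity read at 1–17 h.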

[5] = molecular target: T2, Chymotrypsin-like elastase family member 2A (Sus scrofa); assay: Percent activity regained after 20h of pre-incubation before addition of hydroxylamine (Preincubated Pancreatic elastase).; in short: as §2
[6] = molecular target: T2, Chymotrypsin-like elastase family member 2A (Sus scrofa); assay: Percent activity regained after 17h of incubation with hydroxylamine (Non-preincubated PPE).; in short: as §2
[7] = Half-life for hydrolysis of compound was determined from kinetic constant.; format: ADME
In short: (§3)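 Spontaneous hydrolysis in 0.1 M HEPES, 0.5 M NaCl, pH 7.5, 10% v/v DMSO final, 25 °C. Inhibitor added from 2.9–5.0 mM DMSO stock. Ring opening followed as absorbance decrease at 385 nm (ε385 = 3300 M⁻¹ cm⁻¹). Half-life from the first-order rate. Two determinations, standard errors ±15% or less.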

[8] = molecular target: T1, Neutrophil elastase (Homo sapiens); assay: Inhibition of human leukocyte elastase(HLE) at 0.7-1.7 uM; in short: as §1
[9] = molecular target: T2, Chymotrypsin-like elastase family member 2A (Sus scrofa); assay: The second order inactivation rate constant was expressed as inhibition of porcine pancreatic elastase (PPE). Inhibitor concentrations were 34-56 uM; in short: as §1
[10] = molecular target: Chymotrypsinogen A (Bos taurus) (UniProt P00766); assay: The second order inactivation rate constant was expressed as inhibition of chymotrypsin (ChT). Inhibitor concentrations were 3.4-70 uM; in short: as §1
[11] = molecular target: T3, Cathepsin G (Homo sapiens) (UniProt P08311); assay: The second order inactivation rate constant was expressed as inhibition of cathepsin G(Cat G).Inhibitor concentrations were 35-710 uM; No inhibition; in short: as §1
T3 sequence (whole entry): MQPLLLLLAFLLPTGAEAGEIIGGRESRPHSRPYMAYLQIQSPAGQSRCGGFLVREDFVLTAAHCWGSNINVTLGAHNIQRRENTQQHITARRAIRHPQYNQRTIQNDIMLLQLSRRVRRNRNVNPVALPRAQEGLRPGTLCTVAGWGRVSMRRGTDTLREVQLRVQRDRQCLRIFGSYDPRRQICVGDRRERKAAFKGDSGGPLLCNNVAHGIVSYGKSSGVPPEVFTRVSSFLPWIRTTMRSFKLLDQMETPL

[12] = molecular target: T2, Chymotrypsin-like elastase family member 2A (Sus scrofa); assay: The second order inactivation rate constant expressed as inhibition of porcine pancreatic elastase (PPE).Inhibitor concentrations were 0.04-2.0 mM
[13] = molecular target: T3, Cathepsin G (Homo sapiens); assay: Inhibition of cathepsin G at 35-710 uM; in short: as §1
[14] = molecular target: T1, Neutrophil elastase (Homo sapiens); assay: The second order inactivation rate constant was expressed as inhibition of human leukocyte elastase.; in short: as §1
[15] = Half-life for hydrolysis was determined from kinetic constant.; format: ADME; in short: as §3
[16] = molecular target: T1, Neutrophil elastase (Homo sapiens); assay: Inhibition of human leukocyte elastase.; in short: as §1
[17] = molecular target: T1, Neutrophil elastase (Homo sapiens); assay: The second order inactivation rate constant expressed as inhibition of human leukocyte elastase (HLE). Inhibitor concentrations were 0.07-710 uM; in short: as §1
[18] = molecular target: Chymotrypsinogen A (Bos taurus) (UniProt P00766); assay: The second order inactivation rate constant was expressed as inhibition of chymotrypsin (ChT).Inhibitor concentrations were 1.7-58 uM;No inhibition; in short: as §1
[19] = molecular target: T2, Chymotrypsin-like elastase family member 2A (Sus scrofa); assay: The second order inactivation rate constant was expressed as inhibition of porcine pancreatic elastase (PPE).Inhibitor concentrations were 0.04-2.0 uM;No inhibition; details: in the assay text read “0.04-2.0 mM” for “0.04-2.0 uM”; in short: as §1
[20] = molecular target: T1, Neutrophil elastase (Homo sapiens); assay: Second order inactivation rate constant for inhibition of human leukocyte elastase.; in short: as §1
[21] = molecular target: T3, Cathepsin G (Homo sapiens); assay: The second order inactivation rate constant was expressed as inhibition of cathepsin G (Cat G).Inhibitor concentrations were 35-710 uM; in short: as §1

SMILES: CCCOc1oc(=O)c2cc(NC(=O)Nc3ccccc3)ccc2c1Cl
k obs / 1 [8]: 140000 M⁻¹ s⁻¹
k obs / 1 [9]: 1600 M⁻¹ s⁻¹
k obs / 1 [10]: 5200 M⁻¹ s⁻¹

SMILES: O=C(CCc1ccccc1)Nc1ccc2c(Cl)c(OCCCBr)oc(=O)c2c1
K obs / 1 [11]: inactive

SMILES: CCCOc1oc(=O)c2cc(NC(=O)NCC)ccc2c1Cl
k obs / 1 [8]: > 280000 M⁻¹ s⁻¹
k obs / 1 [9]: 220 M⁻¹ s⁻¹
k obs / 1 [10]: 12000 M⁻¹ s⁻¹

SMILES: CCCOc1oc(=O)c2cc(N/C(S)=N/c3ccccc3)ccc2c1Cl
k obs / 1 [8]: > 170000 M⁻¹ s⁻¹
k obs / 1 [9]: 59 M⁻¹ s⁻¹
k obs / 1 [10]: 240 M⁻¹ s⁻¹

SMILES: CCCOc1oc(=O)c2cc(N/C(S)=N/Cc3ccccc3)ccc2c1Cl
k obs / 1 [8]: > 130000 M⁻¹ s⁻¹
k obs / 1 [9]: 79 M⁻¹ s⁻¹
k obs / 1 [10]: 120 M⁻¹ s⁻¹

SMILES: Nc1ccc2c(Cl)c(OCCBr)oc(=O)c2c1
K obs / 1 [12]: 1000 M⁻¹ s⁻¹
K obs / 1 [13]: 410 M⁻¹ s⁻¹
K obs / 1 [14]: 200000 M⁻¹ s⁻¹
half-life [15]: 2.4 h
[I] [16]: 0.07 µM

SMILES: O=C(Nc1ccccc1)Nc1ccc2c(Cl)c(OCCBr)oc(=O)c2c1
K obs / 1 [11]: inactive
K obs / 1 [12]: 36 M⁻¹ s⁻¹
K obs / 1 [17]: 1.2e+06 M⁻¹ s⁻¹

SMILES: CC(C)(C)OC(=O)N[C@H](Cc1ccccc1)C(=O)Nc1ccc2c(Cl)c(OCCCBr)oc(=O)c2c1
K obs / 1 [11]: inactive
K obs / 1 [17]: 1480 M⁻¹ s⁻¹

SMILES: O=C(CCC(=O)OCc1ccccc1)Nc1ccc2c(Cl)c(OCCBr)oc(=O)c2c1
K obs / 1 [18]: inactive
K obs / 1 [17]: 3210 M⁻¹ s⁻¹
K obs / 1 [19]: inactive

SMILES: Nc1ccc2c(Cl)c(OCCCBr)oc(=O)c2c1
k obs / 1 [20]: 4000 M⁻¹ s⁻¹
K obs / 1 [12]: 10 M⁻¹ s⁻¹
K obs / 1 [17]: 4000 M⁻¹ s⁻¹
half-life [15]: 3.2 h
[I] [16]: 3.4 µM
K obs / 1 [21]: 210 M⁻¹ s⁻¹

Further lines, results first:

k obs / 1 [1]: 30 M⁻¹ s⁻¹
k obs / 1 [2]: 130000 M⁻¹ s⁻¹
k obs / 1 [3]: 64 M⁻¹ s⁻¹
Activity regained [4]: 91%
Activity regained [5]: 6%
SMILES: COc1oc(=O)c2cc(NC(=O)[C@H](Cc3ccccc3)NC(=O)c3ccc([N+](=O)[O-])cc3)ccc2c1Cl

Activity regained [6]: 91%
k obs / 1 [1]: 55 M⁻¹ s⁻¹
half-life [7]: > 48 h
k obs / 1 [2]: 180000 M⁻¹ s⁻¹
k obs / 1 [3]: 530 M⁻¹ s⁻¹
Activity regained [5]: 31%
SMILES: COc1oc(=O)c2cc(NC(=O)[C@H](Cc3ccccc3)NC(=O)c3ccccc3)ccc2c1Cl

k obs / 1 [1]: 64 M⁻¹ s⁻¹
half-life [7]: > 48 h
k obs / 1 [2]: 130000 M⁻¹ s⁻¹
k obs / 1 [3]: 1600 M⁻¹ s⁻¹
SMILES: COc1oc(=O)c2cc(NC(=O)[C@H](Cc3ccccc3)NC(=O)c3cccc(C)c3)ccc2c1Cl

k obs / 1 [1]: 130 M⁻¹ s⁻¹
half-life [7]: > 48 h
k obs / 1 [2]: 170000 M⁻¹ s⁻¹
k obs / 1 [3]: 83 M⁻¹ s⁻¹
Activity regained [4]: 91%
Activity regained [5]: 14%
SMILES: COc1oc(=O)c2cc(NC(=O)[C@H](Cc3ccccc3)NC(=O)c3ccc(C)cc3)ccc2c1Cl

k obs / 1 [1]: 10 M⁻¹ s⁻¹
k obs / 1 [2]: 15000 M⁻¹ s⁻¹
k obs / 1 [3]: 68 M⁻¹ s⁻¹
SMILES: COc1oc(=O)c2cc(NC(=O)C(Cc3ccccc3)NC(=O)c3ccc(NC(=O)Nc4ccccc4)cc3)ccc2c1Cl (stereo unspecified)

k obs / 1 [8]: 33000 M⁻¹ s⁻¹
k obs / 1 [9]: 520 M⁻¹ s⁻¹
k obs / 1 [10]: 6100 M⁻¹ s⁻¹
SMILES: CCCOc1oc(=O)c2cc(NC(=O)[C@H](Cc3ccccc3)NS(=O)(=O)c3ccc(C)cc3)ccc2c1Cl

K obs / 1 [11]: inactive
K obs / 1 [17]: 1320 M⁻¹ s⁻¹
SMILES: CC(C)(C)OC(=O)N[C@@H](Cc1ccccc1)C(=O)Nc1ccc2c(Cl)c(OCCCBr)oc(=O)c2c1
